Assay results taken from ChEMBL document CHEMBL3862028, “Exploring N-Arylsulfonyl-l-proline Scaffold as a Platform for Potent and Selective αvβ1 Integrin Inhibitors” (ACS Med Chem Lett, 2016).

Tests used:
Integrin alpha-V/beta-1 = Integrin alpha-V/beta-1 (Homo sapiens, UniProt P05556+P06756); assay: Inhibition of integrin alphaVbeta1 (unknown origin)-mediated CHO cell adhesion to fibronectin preincubated for 15 to 30 mins followed by 60 min incubation for adhesion by crystal violet staining based cell adhesion assay
Chain of Integrin alpha-V/beta-1 (P05556 21-798 limits assumed): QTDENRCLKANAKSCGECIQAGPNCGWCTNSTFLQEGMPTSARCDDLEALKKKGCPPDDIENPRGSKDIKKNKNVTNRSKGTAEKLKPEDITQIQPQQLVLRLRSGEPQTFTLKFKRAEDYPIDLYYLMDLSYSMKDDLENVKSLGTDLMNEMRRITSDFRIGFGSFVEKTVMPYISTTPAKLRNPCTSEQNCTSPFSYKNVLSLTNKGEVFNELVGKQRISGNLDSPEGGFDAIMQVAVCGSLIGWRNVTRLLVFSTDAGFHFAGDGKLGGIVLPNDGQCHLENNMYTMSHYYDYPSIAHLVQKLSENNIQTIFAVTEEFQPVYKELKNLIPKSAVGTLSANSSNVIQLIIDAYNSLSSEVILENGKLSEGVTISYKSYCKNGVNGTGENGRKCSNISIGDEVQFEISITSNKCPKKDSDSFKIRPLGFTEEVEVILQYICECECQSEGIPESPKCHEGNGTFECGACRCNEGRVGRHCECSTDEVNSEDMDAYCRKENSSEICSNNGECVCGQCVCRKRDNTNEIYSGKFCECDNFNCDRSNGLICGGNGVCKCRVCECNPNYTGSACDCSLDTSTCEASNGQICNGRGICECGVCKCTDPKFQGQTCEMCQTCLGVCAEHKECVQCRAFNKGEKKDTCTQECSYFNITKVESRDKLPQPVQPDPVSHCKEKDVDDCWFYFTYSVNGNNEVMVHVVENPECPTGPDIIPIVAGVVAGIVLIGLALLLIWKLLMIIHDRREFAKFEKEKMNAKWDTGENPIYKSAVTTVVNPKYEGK
Chain of Integrin alpha-V/beta-1 (P06756 31-889 limits assumed): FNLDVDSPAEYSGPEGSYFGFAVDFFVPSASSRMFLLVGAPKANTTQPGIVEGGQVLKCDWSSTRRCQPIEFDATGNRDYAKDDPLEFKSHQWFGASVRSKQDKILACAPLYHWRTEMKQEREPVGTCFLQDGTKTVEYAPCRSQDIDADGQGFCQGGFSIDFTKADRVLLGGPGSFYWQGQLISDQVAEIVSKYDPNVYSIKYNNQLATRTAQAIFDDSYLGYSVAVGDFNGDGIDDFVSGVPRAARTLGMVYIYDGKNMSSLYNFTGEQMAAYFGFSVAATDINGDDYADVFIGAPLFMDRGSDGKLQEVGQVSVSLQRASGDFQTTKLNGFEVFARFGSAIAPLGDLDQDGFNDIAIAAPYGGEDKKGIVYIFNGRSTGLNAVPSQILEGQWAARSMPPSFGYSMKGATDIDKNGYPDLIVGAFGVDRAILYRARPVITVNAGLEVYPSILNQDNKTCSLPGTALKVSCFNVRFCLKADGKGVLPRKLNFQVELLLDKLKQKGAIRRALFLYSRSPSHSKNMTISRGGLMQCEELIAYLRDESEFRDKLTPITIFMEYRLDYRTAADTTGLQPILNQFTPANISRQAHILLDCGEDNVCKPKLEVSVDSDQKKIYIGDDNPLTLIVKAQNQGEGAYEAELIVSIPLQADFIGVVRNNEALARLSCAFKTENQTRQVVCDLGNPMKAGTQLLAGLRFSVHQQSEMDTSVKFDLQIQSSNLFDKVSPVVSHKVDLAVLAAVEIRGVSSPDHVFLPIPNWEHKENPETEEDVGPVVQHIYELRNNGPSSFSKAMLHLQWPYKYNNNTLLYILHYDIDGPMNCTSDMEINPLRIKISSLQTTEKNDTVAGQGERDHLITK
Chain of Integrin alpha-V/beta-1 (P06756 891-1048 limits assumed): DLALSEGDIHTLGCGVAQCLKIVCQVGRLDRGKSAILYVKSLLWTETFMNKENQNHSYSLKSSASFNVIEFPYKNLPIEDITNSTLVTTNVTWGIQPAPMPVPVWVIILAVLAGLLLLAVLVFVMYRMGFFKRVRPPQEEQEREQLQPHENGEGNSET
Summary of the method: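 α5-deficient CHO cells engineered to express αvβ1 were tested for adhesion to fibronectin (0.3 mg/ml). Values reported as pIC50 (–logIC50, M) with standard deviation, n=3.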

Integrin alpha-5/beta-1 = Integrin alpha-5/beta-1 (Homo sapiens, UniProt P05556+P08648); assay: Inhibition of human integrin alpha5beta1-mediated human SW480 cell adhesion to fibronectin preincubated for 15 to 30 mins followed by 60 min incubation for adhesion by crystal violet staining based cell adhesion assay
Chain of Integrin alpha-5/beta-1 (P05556 21-798 limits assumed): as the sequence (P05556 21-798 limits assumed) above
Chain of Integrin alpha-5/beta-1 (P08648 42-894 limits assumed): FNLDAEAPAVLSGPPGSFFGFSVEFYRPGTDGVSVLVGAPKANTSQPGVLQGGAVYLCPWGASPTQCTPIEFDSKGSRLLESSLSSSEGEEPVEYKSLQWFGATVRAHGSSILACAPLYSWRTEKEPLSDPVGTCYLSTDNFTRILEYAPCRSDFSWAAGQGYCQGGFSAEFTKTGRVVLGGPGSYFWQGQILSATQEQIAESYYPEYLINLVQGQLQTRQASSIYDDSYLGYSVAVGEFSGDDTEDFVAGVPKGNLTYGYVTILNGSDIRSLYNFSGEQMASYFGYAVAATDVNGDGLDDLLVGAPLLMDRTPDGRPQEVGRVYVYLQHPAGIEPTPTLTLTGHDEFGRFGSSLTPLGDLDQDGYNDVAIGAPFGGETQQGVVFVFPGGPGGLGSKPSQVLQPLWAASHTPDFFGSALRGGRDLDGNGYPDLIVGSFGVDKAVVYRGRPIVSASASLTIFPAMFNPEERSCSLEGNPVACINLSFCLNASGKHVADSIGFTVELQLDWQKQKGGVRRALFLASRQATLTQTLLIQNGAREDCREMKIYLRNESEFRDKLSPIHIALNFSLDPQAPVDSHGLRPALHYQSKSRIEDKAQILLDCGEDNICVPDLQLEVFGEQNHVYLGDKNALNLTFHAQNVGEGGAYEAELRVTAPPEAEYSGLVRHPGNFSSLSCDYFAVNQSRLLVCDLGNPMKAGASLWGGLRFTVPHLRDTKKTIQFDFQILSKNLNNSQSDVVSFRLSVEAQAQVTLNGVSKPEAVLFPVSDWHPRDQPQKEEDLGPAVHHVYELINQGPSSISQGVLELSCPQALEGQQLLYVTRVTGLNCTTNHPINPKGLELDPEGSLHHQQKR
Chain of Integrin alpha-5/beta-1 (P08648 895-1049 limits assumed): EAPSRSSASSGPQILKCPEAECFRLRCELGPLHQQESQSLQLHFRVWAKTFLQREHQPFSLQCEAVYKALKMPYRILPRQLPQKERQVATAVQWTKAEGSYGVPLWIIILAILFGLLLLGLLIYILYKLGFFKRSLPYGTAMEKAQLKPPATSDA
Summary of the method: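 Colon carcinoma SW480 cells plated on fibronectin (0.3 mg/ml) to isolate α5β1-dependent adhesion. Values reported as pIC50 (–logIC50, M) with standard deviation, n=3.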

Integrin alpha-V/beta-5 = Integrin alpha-V/beta-5 (Homo sapiens, UniProt P06756+P18084); assay: Inhibition of human wild type integrin alphaVbeta5-mediated human SW480 cell adhesion to vitronectin preincubated for 15 to 30 mins followed by 60 min incubation for adhesion by crystal violet staining based cell adhesion assay
Chain of Integrin alpha-V/beta-5 (P06756 31-889 limits assumed): as the sequence (P06756 31-889 limits assumed) above
Chain of Integrin alpha-V/beta-5 (P06756 891-1048 limits assumed): as the sequence (P06756 891-1048 limits assumed) above
Chain of Integrin alpha-V/beta-5 (P18084 24-799 limits assumed): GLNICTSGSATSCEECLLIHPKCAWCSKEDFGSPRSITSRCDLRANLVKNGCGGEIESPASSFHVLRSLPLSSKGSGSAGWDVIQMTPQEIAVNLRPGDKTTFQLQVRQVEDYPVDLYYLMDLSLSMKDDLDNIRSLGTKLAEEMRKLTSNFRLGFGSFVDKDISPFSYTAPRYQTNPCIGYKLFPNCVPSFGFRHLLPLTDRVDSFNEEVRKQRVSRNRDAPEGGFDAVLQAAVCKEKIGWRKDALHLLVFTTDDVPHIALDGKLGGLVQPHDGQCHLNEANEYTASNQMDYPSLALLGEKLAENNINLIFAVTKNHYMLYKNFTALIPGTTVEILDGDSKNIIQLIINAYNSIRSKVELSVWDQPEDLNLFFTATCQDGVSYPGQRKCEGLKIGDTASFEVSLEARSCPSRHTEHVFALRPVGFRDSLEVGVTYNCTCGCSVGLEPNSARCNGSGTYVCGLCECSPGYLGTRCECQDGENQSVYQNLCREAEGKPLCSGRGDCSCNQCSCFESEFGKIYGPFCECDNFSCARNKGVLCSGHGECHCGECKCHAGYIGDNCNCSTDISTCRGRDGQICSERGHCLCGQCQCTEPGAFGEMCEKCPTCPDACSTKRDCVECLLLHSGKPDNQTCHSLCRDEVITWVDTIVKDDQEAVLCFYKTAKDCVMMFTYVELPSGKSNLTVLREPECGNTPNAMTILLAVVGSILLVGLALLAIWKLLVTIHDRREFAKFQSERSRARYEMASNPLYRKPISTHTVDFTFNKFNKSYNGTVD
Summary of the method: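 Wild-type SW480 cells adhering to vitronectin (0.1 mg/ml) served to isolate αvβ5. Values reported as pIC50 (–logIC50, M) with standard deviation, n=3.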

Integrin alpha-V/beta-3 = Integrin alpha-V/beta-3 (Homo sapiens, UniProt P05106+P06756); assay: Inhibition of human integrin alphaVbeta3-mediated human SW480 cell adhesion to fibrinogen preincubated for 15 to 30 mins followed by 60 min incubation for adhesion by crystal violet staining based cell adhesion assay
Summary of the method: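 Adhesion of SW480 cells transfected with human β3 to fibrinogen (1 mg/ml), isolating αvβ3. Values reported as pIC50 (–logIC50, M) with standard deviation, n=3.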

Integrin alpha-V/beta-8 = Integrin alpha-V/beta-8 (Homo sapiens, UniProt P06756+P26012); assay: Inhibition of human integrin alphaVbeta8-mediated human SNB19 cell adhesion to recombinant human TGFbeta1 LAP preincubated for 15 to 30 mins followed by 60 min incubation for adhesion by crystal violet staining based cell adhesion assay; design: species or system SNB-19
Chain of Integrin alpha-V/beta-8 (P06756 31-889 limits assumed): as the sequence (P06756 31-889 limits assumed) above
Chain of Integrin alpha-V/beta-8 (P06756 891-1048 limits assumed): as the sequence (P06756 891-1048 limits assumed) above
Chain of Integrin alpha-V/beta-8 (P26012 43-769 limits assumed): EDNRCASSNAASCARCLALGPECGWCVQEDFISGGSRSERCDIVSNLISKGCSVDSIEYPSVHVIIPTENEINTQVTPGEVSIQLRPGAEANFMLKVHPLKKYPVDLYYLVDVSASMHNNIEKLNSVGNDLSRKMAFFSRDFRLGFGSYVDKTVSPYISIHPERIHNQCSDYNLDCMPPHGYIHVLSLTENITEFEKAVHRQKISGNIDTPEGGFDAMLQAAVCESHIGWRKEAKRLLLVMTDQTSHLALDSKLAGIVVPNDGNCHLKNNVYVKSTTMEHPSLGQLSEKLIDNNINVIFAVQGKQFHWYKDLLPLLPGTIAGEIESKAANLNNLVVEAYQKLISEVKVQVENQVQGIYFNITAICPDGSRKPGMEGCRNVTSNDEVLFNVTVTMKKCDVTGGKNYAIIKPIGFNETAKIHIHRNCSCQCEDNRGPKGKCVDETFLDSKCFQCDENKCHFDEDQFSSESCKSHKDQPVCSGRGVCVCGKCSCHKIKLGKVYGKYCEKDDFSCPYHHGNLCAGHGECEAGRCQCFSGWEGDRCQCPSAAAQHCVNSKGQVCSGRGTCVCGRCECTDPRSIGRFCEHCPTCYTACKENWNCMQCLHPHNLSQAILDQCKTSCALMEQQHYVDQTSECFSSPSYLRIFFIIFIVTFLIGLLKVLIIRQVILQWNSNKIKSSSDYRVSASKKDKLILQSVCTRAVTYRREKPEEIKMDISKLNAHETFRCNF
Summary of the method: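 The αvβ8-expressing glioma line SNB19 was tested for adhesion to recombinant human TGFβ1 LAP (1 mg/ml). Values reported as pIC50 (–logIC50, M) with standard deviation, n=3.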

SMILES | IC50 (Integrin alpha-V/beta-1; read-out: IC50) [nM] | further results
N=C(N)NCCCCC(=O)Nc1ccc(C[C@H](NC(=O)[C@@H]2CCCN2S(=O)(=O)c2ccc3ccccc3c2)C(=O)O)cc1 | 2500 | 
N=C(N)NCCCCC(=O)Nc1ccc(C[C@H](NC(=O)[C@@H]2CCCN2S(=O)(=O)c2ccccc2)C(=O)O)cc1 | 0.63 | IC50 (Integrin alpha-5/beta-1): > 10000 nM; IC50 (Integrin alpha-V/beta-5): > 10000 nM; IC50 (Integrin alpha-V/beta-3): > 10000 nM; IC50 (Integrin alpha-V/beta-8): > 10000 nM
N=C(N)Nc1cccc(C(=O)Nc2ccc(C[C@H](NC(=O)[C@@H]3CCCN3S(=O)(=O)c3ccccc3)C(=O)O)cc2)c1 | 0.06 | IC50 (Integrin alpha-5/beta-1): 63 nM; IC50 (Integrin alpha-V/beta-5): > 10000 nM; IC50 (Integrin alpha-V/beta-3): 160 nM; IC50 (Integrin alpha-V/beta-8): 40 nM
N=C(N)Nc1ccc(C(=O)Nc2ccc(C[C@H](NC(=O)[C@@H]3CCCN3S(=O)(=O)c3ccccc3)C(=O)O)cc2)cc1 | 800 | 
N=C(N)NCCCCC(=O)Nc1ccc(C[C@H](NC(=O)[C@@H]2C[C@H](F)CN2S(=O)(=O)c2ccccc2)C(=O)O)cc1 | 0.5 | 
N=C(N)NCCCCC(=O)Nc1ccc(C[C@H](NC(=O)[C@@H]2CCN2S(=O)(=O)c2ccccc2)C(=O)O)cc1 | 160 | 
N=C(N)NCCCCC(=O)Nc1ccc(C[C@H](NC(=O)[C@@H]2CCCN2S(=O)(=O)c2cccnc2)C(=O)O)cc1 | 32 | 
Cc1cc(C)c(S(=O)(=O)N2CCC[C@H]2C(=O)N[C@@H](Cc2ccc(NC(=O)CCCCNC(=N)N)cc2)C(=O)O)c(C)c1 |  | IC50 (Integrin alpha-V/beta-1; cho, read-out: IC50): > 10000 nM; IC50 (Integrin alpha-V/beta-1; read-out: pIC50 (converted)): > 10000 nM
N=C(N)N[C@H]1CC[C@@H](C(=O)Nc2ccc(C[C@H](NC(=O)[C@@H]3CCCN3S(=O)(=O)c3ccccc3)C(=O)O)cc2)CC1 | 2 | 
O=C(CCCNc1ccccn1)Nc1ccc(C[C@H](NC(=O)[C@@H]2CCCN2S(=O)(=O)c2ccccc2)C(=O)O)cc1 | 0.2 | IC50 (Integrin alpha-5/beta-1): > 10000 nM; IC50 (Integrin alpha-V/beta-5): > 10000 nM; IC50 (Integrin alpha-V/beta-3): > 10000 nM; IC50 (Integrin alpha-V/beta-8): 400 nM
N=C(N)NCCCC(=O)Nc1ccc(C[C@H](NC(=O)[C@@H]2CCCCN2S(=O)(=O)c2ccccc2)C(=O)O)cc1 | 0.25 | IC50 (Integrin alpha-5/beta-1): 3200 nM; IC50 (Integrin alpha-V/beta-5): 1600 nM; IC50 (Integrin alpha-V/beta-3): 2000 nM; IC50 (Integrin alpha-V/beta-8): 2500 nM
O=C(CCCCNC1=NCCCN1)Nc1ccc(C[C@H](NC(=O)[C@@H]2CCCN2S(=O)(=O)c2ccccc2)C(=O)O)cc1 | 2 | 
O=C(CCCCNC1=NCCN1)Nc1ccc(C[C@H](NC(=O)[C@@H]2CCCN2S(=O)(=O)c2ccccc2)C(=O)O)cc1 | 0.31 to 0.32 | IC50 (Integrin alpha-5/beta-1): > 10000 nM; IC50 (Integrin alpha-V/beta-1; read-out: pIC50 (converted)): 0.316 nM; IC50 (Integrin alpha-V/beta-5): 200 nM; IC50 (Integrin alpha-V/beta-3): > 10000 nM; IC50 (Integrin alpha-V/beta-8): > 10000 nM
Cc1cc(C)cc(S(=O)(=O)N2CCC[C@H]2C(=O)N[C@@H](Cc2ccc(NC(=O)CCCNC(=N)N)cc2)C(=O)O)c1 | 790 | 
CC1(C)SCN(S(=O)(=O)c2ccccc2)[C@@H]1C(=O)N[C@@H](Cc1ccc(NC(=O)CCCCNC(=N)N)cc1)C(=O)O | 2000 | 
C[C@@]1(C(=O)N[C@@H](Cc2ccc(NC(=O)CCCCNC(=N)N)cc2)C(=O)O)CCCN1S(=O)(=O)c1ccccc1 |  | IC50 (Integrin alpha-V/beta-1; cho, read-out: IC50): > 10000 nM; IC50 (Integrin alpha-V/beta-1; read-out: pIC50 (converted)): > 10000 nM
N=C(N)NCCCCC(=O)Nc1ccc(C[C@H](NC(=O)[C@@H]2CCCN2S(=O)(=O)c2cccs2)C(=O)O)cc1 | 50 | 
N=C(N)NCCCCC(=O)Nc1ccc(C[C@H](NC(=O)[C@@H]2C[C@@H](F)CN2S(=O)(=O)c2ccccc2)C(=O)O)cc1 | 0.5 | 

SMILES | IC50 (Integrin alpha-V/beta-1; read-out: IC50) [nM] | further results
Cc1cccc(NCCCC(=O)Nc2ccc(C[C@H](NC(=O)[C@@H]3CCCN3S(=O)(=O)c3ccccc3)C(=O)O)cc2)n1 | 200 | 
O=C(CCCCNc1ccccn1)Nc1ccc(C[C@H](NC(=O)[C@@H]2CCCN2S(=O)(=O)c2ccccc2)C(=O)O)cc1 | 2 | 
N=C(N)NCCCCC(=O)Nc1ccc(C[C@H](NC(=O)[C@@H]2CCCN2S(=O)(=O)c2cc(F)cc(F)c2)C(=O)O)cc1 | 40 | 
O=C(CCCNC1=NCCN1)Nc1ccc(C[C@H](NC(=O)[C@@H]2CCCN2S(=O)(=O)c2ccccc2)C(=O)O)cc1 | 0.13 | 
N=C(N)NCCCCC(=O)Nc1ccc(C[C@H](NC(=O)[C@@H]2CCCCN2S(=O)(=O)c2ccccc2)C(=O)O)cc1 | 0.31 to 0.32 | IC50 (Integrin alpha-5/beta-1): 3200 nM; IC50 (Integrin alpha-V/beta-1; read-out: pIC50 (converted)): 0.316 nM; IC50 (Integrin alpha-V/beta-5): 160 nM; IC50 (Integrin alpha-V/beta-3): 4000 nM; IC50 (Integrin alpha-V/beta-8): 2000 nM
N=C(N)NCCCCC(=O)Nc1ccc(C[C@H](NC(=O)[C@@H]2CCCN2S(=O)(=O)c2ccccc2[N+](=O)[O-])C(=O)O)cc1 | 630 | 
N=C(N)NCCCCC(=O)Nc1ccc(C[C@H](NC(=O)[C@@H]2CCCN2S(=O)(=O)c2cccc([N+](=O)[O-])c2)C(=O)O)cc1 | 13 | 
CN(C)c1cccc2c(S(=O)(=O)N3CCC[C@H]3C(=O)N[C@@H](Cc3ccc(NC(=O)CCCCNC(=N)N)cc3)C(=O)O)cccc12 | 79 | 
N=C(N)NCCCC(=O)Nc1ccc(C[C@H](NC(=O)[C@@H]2CCCN2S(=O)(=O)c2ccccc2)C(=O)O)cc1 | 0.02 | 
N=C(N)Nc1ccc(CC(=O)Nc2ccc(C[C@H](NC(=O)[C@@H]3CCCN3S(=O)(=O)c3ccccc3)C(=O)O)cc2)cc1 | 50 | 
Cc1ccc(S(=O)(=O)N2CCC[C@H]2C(=O)N[C@@H](Cc2ccc(NC(=O)CCCNC(=N)N)cc2)C(=O)O)cc1 | 630 | 
Cc1ccc(NCCCC(=O)Nc2ccc(C[C@H](NC(=O)[C@@H]3CCCN3S(=O)(=O)c3ccccc3)C(=O)O)cc2)nc1 | 320 | 
N=C(N)NCCCCC(=O)Nc1ccc(C[C@H](NC(=O)[C@@H]2CSCN2S(=O)(=O)c2ccccc2)C(=O)O)cc1 | 16 | 
N=C(N)NC12CC3CC(C1)CC(C(=O)Nc1ccc(C[C@H](NC(=O)[C@@H]4CCCN4S(=O)(=O)c4ccccc4)C(=O)O)cc1)(C3)C2 | 2500 | 
Cc1cc(F)ccc1S(=O)(=O)N1CCC[C@H]1C(=O)N[C@@H](Cc1ccc(NC(=O)CCCCNC(=N)N)cc1)C(=O)O | 500 | 
N=C(N)NCCCCC(=O)Nc1ccc(C[C@H](NC(=O)[C@@H]2C=CCN2S(=O)(=O)c2ccccc2)C(=O)O)cc1 | 800 | 
Cc1ccc(S(=O)(=O)N2CCC[C@H]2C(=O)N[C@@H](Cc2ccc(NC(=O)CCCCNC(=N)N)cc2)C(=O)O)c2ccccc12 | 6300 | 
